Reference: ChEMBL document CHEMBL5244249, “Discovery of tofacitinib derivatives as orally active antitumor agents based on the scaffold hybridization strategy” (Eur J Med Chem, 2020)
Calls of active or inactive are those of the source. The rule behind the calls is not given here.

Tests used:
[1] = Activation of MAPK pathway in human MGC-803 cells assessed as change in ERK1/2 total expression at 5 to 10 uM incubated for 24 hrs by Western blot analysis; format: cell-based; conditions: dose 5-10 µM
[2] = system: MGC-803; test: Induction of mitochondrial dysfunction in human MGC-803 cells assessed as upregulation of cleaved PARP expression at 5 to 10 uM incubated for 24 hrs by Western blot analysis; format: functional, cell-based; conditions: dose 5-10 µM
In short: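 Western blot of caspase 9, 3, 7, PARP and γH2A.X in MGC-803 lysates after 24 h exposure to 5, 7.5 or 10 μM; band quantitation; mean ± SD from three independent experiments.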

[3] = system: MGC-803; test: Induction of apoptosis in human MGC-803 cells assessed as late apoptotic cells at 5 uM incubated for 24 hrs by Annexin V-FITC/PI staining based flow cytometric analysis (reference value: 3.8 %); format: functional
[4] = system: MGC-803; test: Induction of apoptosis in human MGC-803 cells assessed as activation of cytochrome C release from mitochondria to cytoplasm incubated for 24 hrs by Western blot analysis; format: functional, cell-based; conditions: dose 5-10 µM
In short: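 After 24 h exposure of MGC-803 cells, Bcl-2, Mcl-1, Bax and cytochrome c release assessed by Western blot with band quantitation; mean ± SD from three independent experiments.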

[5] = Activation of MAPK pathway in human MGC-803 cells assessed as change in JNK total expression at 5 to 10 uM incubated for 24 hrs by Western blot analysis; format: cell-based; conditions: dose 5-10 µM

Which results are given for `Cc1cc(N2CC[C@@H](C)[C@@H](N(C)c3ncnc4[nH]ccc34)C2)n2nc(SCc3ccc(C(F)(F)F)cc3)nc2n1`?
Activity [1]: inactive; Activity [2]: Active; Activity [3]: 8.8%; Activity [4]: Dose-Dependent Effect; Activity [5]: inactive
